Values after ≈ are worked out from the molar mass of the structure shown.
How the values were obtained:
Salmonella typhimurium [1] = assay: Genotoxicity against Salmonella typhimurium TA100 assessed as fold increase in revertants at 0.3125 mg/ml after 90 mins by Ames MPF test in absence of S9 fraction relative to baseline; assay type: toxicity, organism-based; details: salmonella enterica subsp. enterica serovar typhimurium, 1.5 h
Procedure, shortened: (§1)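 Ames MPF fluctuation test, TA98 and TA100: overnight cultures reincubated 90 min, then exposed 90 min at 37 °C to compounds at 0.156-5 mg/mL (in DMSO) with or without 4.5% v/v S9; indicator medium added, 48 wells per sample scored yellow after 48 h, triplicate. Fold over baseline = mean positive wells / (mean of DMSO control + 1 SD).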

Salmonella typhimurium [2] = assay: Genotoxicity against Salmonella typhimurium TA100 assessed as fold increase in revertants at 1.25 mg/ml after 90 mins by Ames MPF test in presence of S9 fraction relative to baseline; assay type: toxicity, organism-based; details: salmonella enterica subsp. enterica serovar typhimurium, s9, 1.5 h; procedure, shortened: as §1
Salmonella typhimurium [3] = assay: Genotoxicity against Salmonella typhimurium TA100 assessed as fold increase in revertants at 0.3125 mg/ml after 90 mins by Ames MPF test in presence of S9 fraction relative to baseline; assay type: toxicity, organism-based; details: salmonella enterica subsp. enterica serovar typhimurium, s9, 1.5 h; procedure, shortened: as §1
Salmonella typhimurium [4] = assay: Genotoxicity against Salmonella typhimurium TA98 assessed as fold increase in revertants at 2.5 mg/ml after 90 mins by Ames MPF test in absence of S9 fraction relative to baseline; assay type: toxicity, organism-based; details: salmonella enterica subsp. enterica serovar typhimurium, 1.5 h; procedure, shortened: as §1
Pichia kudriavzevii = assay: Antifungal activity against Candida krusei NRRL Y-7179 after 24 hrs by microdilution susceptibility assay; assay type: functional; details: NRRL Y-7179, 24 h
Procedure, shortened: (§2)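 Broth microdilution in Mueller Hinton Broth, compounds from DMSO stocks diluted serially; inocula standardized to 10^6 CFU/mL (McFarland 0.5) from overnight MHB cultures. Plates held 37 °C for 24 h; MIC taken as first well without turbidity, aided by 1% tetrazolium violet added for 3 h at 37 °C. Ketoconazole reference.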

Salmonella typhimurium [5] = assay: Genotoxicity against Salmonella typhimurium TA1535/pSK1002 assessed as growth factor ratio at 2.5 mg/ml by umuC assay in absence of S9 fraction; assay type: toxicity, organism-based; details: salmonella enterica subsp. enterica serovar typhimurium
Procedure, shortened: (§3)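 umuC Easy CS: TA1535/pSK1002 grown overnight in ampicillin TG medium at 37 °C, then exposed 2 h at 37 °C to compounds at 5, 2.5, 1.25, 0.63 mg/mL with or without S9. Diluted into fresh medium for 2 h growth (OD600), then β-galactosidase with ONPG 30 min at 28 °C, OD420. Positive controls 2-aminoanthracene (+S9), […] (−S9).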

Salmonella typhimurium [6] = assay: Genotoxicity against Salmonella typhimurium TA98 assessed as fold increase in revertants at 0.3125 mg/ml after 90 mins by Ames MPF test in presence of S9 fraction relative to baseline; assay type: toxicity, organism-based; details: salmonella enterica subsp. enterica serovar typhimurium, s9, 1.5 h; procedure, shortened: as §1
Salmonella typhimurium [7] = assay: Genotoxicity against Salmonella typhimurium TA98 assessed as fold increase in revertants at 0.625 mg/ml after 90 mins by Ames MPF test in absence of S9 fraction relative to baseline; assay type: toxicity, organism-based; details: salmonella enterica subsp. enterica serovar typhimurium, 1.5 h; procedure, shortened: as §1
Salmonella typhimurium [8] = assay: Genotoxicity against Salmonella typhimurium TA1535/pSK1002 assessed as growth factor ratio at 1.25 mg/ml by umuC assay in absence of S9 fraction; assay type: toxicity, organism-based; details: salmonella enterica subsp. enterica serovar typhimurium; procedure, shortened: as §3
Salmonella typhimurium [9] = assay: Genotoxicity against Salmonella typhimurium TA1535/pSK1002 assessed as growth factor ratio at 1.25 mg/ml by umuC assay in presence of S9 fraction; assay type: toxicity, organism-based; details: salmonella enterica subsp. enterica serovar typhimurium; procedure, shortened: as §3
Salmonella typhimurium [10] = assay: Genotoxicity against Salmonella typhimurium TA98 assessed as fold increase in revertants at 2.5 mg/ml after 90 mins by Ames MPF test in presence of S9 fraction relative to baseline; assay type: toxicity, organism-based; details: salmonella enterica subsp. enterica serovar typhimurium, s9, 1.5 h; procedure, shortened: as §1
Cyberlindnera jadinii = assay: Antifungal activity against Candida utilis NRRL Y-900 after 24 hrs by microdilution susceptibility assay; assay type: functional; details: Williopsis jadinii, NRRL Y-900, 24 h; procedure, shortened: as §2
Salmonella typhimurium [11] = assay: Genotoxicity against Salmonella typhimurium TA1535/pSK1002 assessed as growth factor ratio at 5 mg/ml by umuC assay in absence of S9 fraction; assay type: toxicity, organism-based; details: salmonella enterica subsp. enterica serovar typhimurium; procedure, shortened: as §3
Salmonella typhimurium [12] = assay: Genotoxicity against Salmonella typhimurium TA100 assessed as fold increase in revertants at 0.156 mg/ml after 90 mins by Ames MPF test in absence of S9 fraction relative to baseline; assay type: toxicity, organism-based; details: salmonella enterica subsp. enterica serovar typhimurium, 1.5 h; procedure, shortened: as §1
Nakaseomyces glabratus = assay: Antifungal activity against Candida glabrata Osmangazi University clinical isolate after 24 hrs by microdilution susceptibility assay; assay type: functional; procedure, shortened: as §2
Salmonella typhimurium [13] = assay: Genotoxicity against Salmonella typhimurium TA1535/pSK1002 assessed as growth factor ratio at 0.63 mg/ml by umuC assay in absence of S9 fraction; assay type: toxicity, organism-based; details: salmonella enterica subsp. enterica serovar typhimurium; procedure, shortened: as §3
Candida albicans = assay: Antifungal activity against Candida albicans ATCC 90028 after 24 hrs by microdilution susceptibility assay; assay type: functional; details: ATCC 90028, 24 h; procedure, shortened: as §2
Salmonella typhimurium [14] = assay: Genotoxicity against Salmonella typhimurium TA1535/pSK1002 assessed as induction ratio at 2.5 mg/ml by umuC assay in presence of S9 fraction; assay type: toxicity, organism-based; details: salmonella enterica subsp. enterica serovar typhimurium; procedure, shortened: as §3
Salmonella typhimurium [15] = assay: Genotoxicity against Salmonella typhimurium TA100 assessed as fold increase in revertants at 5 mg/ml after 90 mins by Ames MPF test in absence of S9 fraction relative to baseline; assay type: toxicity, organism-based; details: salmonella enterica subsp. enterica serovar typhimurium, 1.5 h; procedure, shortened: as §1
Salmonella typhimurium [16] = assay: Genotoxicity against Salmonella typhimurium TA1535/pSK1002 assessed as growth factor ratio at 5 mg/ml by umuC assay in presence of S9 fraction; assay type: toxicity, organism-based; details: salmonella enterica subsp. enterica serovar typhimurium; procedure, shortened: as §3
Salmonella typhimurium [17] = assay: Genotoxicity against Salmonella typhimurium TA98 assessed as fold increase in revertants at 5 mg/ml after 90 mins by Ames MPF test in presence of S9 fraction relative to baseline; assay type: toxicity, organism-based; details: salmonella enterica subsp. enterica serovar typhimurium, s9, 1.5 h; procedure, shortened: as §1
Salmonella typhimurium [18] = assay: Genotoxicity against Salmonella typhimurium TA98 assessed as fold increase in revertants at 0.156 mg/ml after 90 mins by Ames MPF test in absence of S9 fraction relative to baseline; assay type: toxicity, organism-based; details: salmonella enterica subsp. enterica serovar typhimurium, 1.5 h; procedure, shortened: as §1
Salmonella typhimurium [19] = assay: Genotoxicity against Salmonella typhimurium TA1535/pSK1002 assessed as growth factor ratio at 2.5 mg/ml by umuC assay in presence of S9 fraction; assay type: toxicity, organism-based; details: salmonella enterica subsp. enterica serovar typhimurium; procedure, shortened: as §3
Salmonella typhimurium [20] = assay: Genotoxicity against Salmonella typhimurium TA98 assessed as fold increase in revertants at 5 mg/ml after 90 mins by Ames MPF test in absence of S9 fraction relative to baseline; assay type: toxicity, organism-based; details: salmonella enterica subsp. enterica serovar typhimurium, 1.5 h; procedure, shortened: as §1
[21] = Genotoxicity against Salmonella typhimurium TA1535/pSK1002 assessed as induction ratio at 1.25 mg/ml by umuC assay in absence of S9 fraction; assay type: toxicity, organism-based; details: salmonella enterica subsp. enterica serovar typhimurium, Salmonella typhimurium TA1535/pSK1002 without S9 fraction; procedure, shortened: as §3
[22] = Genotoxicity against Salmonella typhimurium TA1535/pSK1002 assessed as induction ratio at 2.5 mg/ml by umuC assay in absence of S9 fraction; assay type: toxicity, organism-based; details: salmonella enterica subsp. enterica serovar typhimurium, Salmonella typhimurium TA1535/pSK1002 without S9 fraction; procedure, shortened: as §3
Salmonella typhimurium [23] = assay: Genotoxicity against Salmonella typhimurium TA98 assessed as fold increase in revertants at 0.3125 mg/ml after 90 mins by Ames MPF test in absence of S9 fraction relative to baseline; assay type: toxicity, organism-based; details: salmonella enterica subsp. enterica serovar typhimurium, 1.5 h; procedure, shortened: as §1
[24] = Genotoxicity against Salmonella typhimurium TA1535/pSK1002 assessed as induction ratio at 5 mg/ml by umuC assay in absence of S9 fraction; assay type: toxicity, organism-based; details: salmonella enterica subsp. enterica serovar typhimurium, Salmonella typhimurium TA1535/pSK1002 without S9 fraction; procedure, shortened: as §3
Candida parapsilosis = assay: Antifungal activity against Candida parapsilosis NRRL Y-12696 after 24 hrs by microdilution susceptibility assay; assay type: functional; details: Lodderomyces parapsilosis, NRRL Y-12696, 24 h; procedure, shortened: as §2
Salmonella typhimurium [25] = assay: Genotoxicity against Salmonella typhimurium TA98 assessed as fold increase in revertants at 1.25 mg/ml after 90 mins by Ames MPF test in presence of S9 fraction relative to baseline; assay type: toxicity, organism-based; details: salmonella enterica subsp. enterica serovar typhimurium, s9, 1.5 h; procedure, shortened: as §1

MIC (Pichia kudriavzevii) [µg/mL]	MIC (Cyberlindnera jadinii) [µg/mL]	MIC (Nakaseomyces glabratus) [µg/mL]	MIC (Candida albicans) [µg/mL]	SMILES	fold change (FC) (Salmonella typhimurium [1])	fold change (FC) (Salmonella typhimurium [2])	fold change (FC) (Salmonella typhimurium [3])	fold change (FC) (Salmonella typhimurium [4])	Ratio (Salmonella typhimurium [5])	fold change (FC) (Salmonella typhimurium [6])	fold change (FC) (Salmonella typhimurium [7])	Ratio (Salmonella typhimurium [8])	Ratio (Salmonella typhimurium [9])	fold change (FC) (Salmonella typhimurium [10])	Ratio (Salmonella typhimurium [11])	fold change (FC) (Salmonella typhimurium [12])	Ratio (Salmonella typhimurium [13])	Ratio (Salmonella typhimurium [14])	fold change (FC) (Salmonella typhimurium [15])	Ratio (Salmonella typhimurium [16])	also measured
125 (≈ 389 µM)	250 (≈ 778 µM)	500 (≈ 1560 µM)	62.5 (≈ 195 µM)	Cn1nnnc1SCC(=O)N/N=C/c1ccccc1[N+](=O)[O-]	1.67	1.93	1.08	1.96	1.03	1.22	1.47	1.022	0.879	2.22	1.281	1.67	1.068	1.014	1.33	0.913	fold change (FC) (Salmonella typhimurium [17]): 1.11; fold change (FC) (Salmonella typhimurium [18]): 1.63; Ratio (Salmonella typhimurium [19]): 0.922; fold change (FC) (Salmonella typhimurium [20]): 1.14; fold induction at 1.25 mg/ml [21]: 1.51; fold induction at 2.5 mg/ml [22]: 1.63; fold change (FC) (Salmonella typhimurium [23]): 1.63; fold induction at 5 mg/ml [24]: 1.43; MIC (Candida parapsilosis): 500 µg/mL (≈ 1560 µM); fold change (FC) (Salmonella typhimurium [25]): 2
62.5 (≈ 196 µM)	125 (≈ 391 µM)	500 (≈ 1570 µM)	50 (≈ 157 µM)	CN(C)c1ccc(/C=N/NC(=O)CSc2nnnn2C)cc1	1.19	0.26	0.47	0	1.743	0.57	1.59	1.191	1.538	1.14	2.781	1.9	0.962	0.598	0.81	2.82	fold change (FC) (Salmonella typhimurium [17]): 0.86; fold change (FC) (Salmonella typhimurium [18]): 0.32; Ratio (Salmonella typhimurium [19]): 1.992; fold change (FC) (Salmonella typhimurium [20]): 0; fold induction at 1.25 mg/ml [21]: 1.13; fold induction at 2.5 mg/ml [22]: 0.88; fold change (FC) (Salmonella typhimurium [23]): 1.27; fold induction at 5 mg/ml [24]: 0.565; MIC (Candida parapsilosis): 500 µg/mL (≈ 1570 µM); fold change (FC) (Salmonella typhimurium [25]): 0.86
125 (≈ 408 µM)	250 (≈ 816 µM)	500 (≈ 1630 µM)	500 (≈ 1630 µM)	COc1ccc(/C=N/NC(=O)CSc2nnnn2C)cc1	0.4	0.81	0.77	0.33	1.166	0.84	0.65	1.137	1.294	0.53	1.99	0.7	1.028	0.681	0.5	2.261	fold change (FC) (Salmonella typhimurium [17]): 0.84; fold change (FC) (Salmonella typhimurium [18]): 0.16; Ratio (Salmonella typhimurium [19]): 1.83; fold change (FC) (Salmonella typhimurium [20]): 0.33; fold induction at 1.25 mg/ml [21]: 1.12; fold induction at 2.5 mg/ml [22]: 1.04; fold change (FC) (Salmonella typhimurium [23]): 0.16; fold induction at 5 mg/ml [24]: 0.763; MIC (Candida parapsilosis): 250 µg/mL (≈ 816 µM); fold change (FC) (Salmonella typhimurium [25]): 0.53
